Data on 16 compounds can be found in ChEMBL document CHEMBL3414423, “Jatrophane diterpenes as inhibitors of chikungunya virus replication: structure-activity relationship and discovery of a potent lead” (J Nat Prod, 2014).

pEC50, pIC50: −log10 of the molar value. Bounds are passed on as bounds.

Data set [1] concerns Chikungunya virus. Description: Antiviral activity against Chikungunya virus 899 infected in African green monkey Vero cells assessed as inhibition of virus-induced cell death after 6 to 7 days by MTS assay. It counts as functional, cell-based. Conditions: Chikungunya virus, 899, Vero. (In general: Formazan colour is commonly taken as a measure of viable cells.)
Data set [2] concerns Human immunodeficiency virus 2. Description: Antiviral activity against Human immunodeficiency virus type 2 ROD infected in human MT4 cells assessed as inhibition of virus replication after 5 days by MTT assay. The settings on record: Human immunodeficiency virus 2, ISOLATE ROD, MT4, 120 h. It counts as functional, organism-based. Put shortly:
(§1)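 MT-4 cells ([…] suspension) infected with HIV-1 IIIB or HIV-2 ROD at 100−300 CCID50, with serial 5-fold compound dilutions in triplicate. Viability read by MTT reduction 5 days after infection. SI = CC50 MT-4/IC50. Median ± median absolute deviation, ≥3 independent assays.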

Data set [3] is described as follows: Cytotoxicity against human MT4 cells assessed as inhibition of overall cell metabolism after 5 days by MTT assay. Format: ADME, cell-based. In short, it runs like this:
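Mock-infected MT-4 cells in triplicate wells with serial 5-fold compound dilutions run alongside the infected series. Viability read by MTT formazan 5 days later; CC50 from the concentration-response. Median ± median absolute deviation, ≥3 independent assays.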

The subject of data set [4] is Semliki Forest virus. As to the kind of experiment: Antiviral activity against Semliki forest virus Vietnam infected in African green monkey Vero cells assessed as inhibition of virus-induced cell death after 6 to 7 days by MTS assay. It counts as functional, organism-based.
The test system of data set [5] is Human immunodeficiency virus 1. As to the kind of experiment: Antiviral activity against Human immunodeficiency virus 1 3b infected in human MT4 cells assessed as inhibition of virus replication after 5 days by MTT assay. Format: functional, organism-based. The settings on record: MT4, 120 h. Put shortly: as §1
The test system of data set [6] is Sindbis virus. Description: Antiviral activity against Sindbis virus HRsp infected in African green monkey Vero cells assessed as inhibition of virus-induced cell death after 6 to 7 days by MTS assay. It counts as functional, organism-based.
Data set [7] is described as follows: Cytotoxicity against African green monkey Vero cells assessed as inhibition of overall cell metabolism after 6 to 7 days by MTS assay. The settings on record: chlorocebus sabaeus. Format: ADME, cell-based. In short, it runs like this:
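Uninfected Vero cells (25 000/well) with compound serial dilutions in MEM with 2% FCS, 37 °C, 6−7 days. Readout 5% MTS for 1.5 h, absorbance 498 nm. CC50 is the concentration calculated to inhibit overall cell metabolism by 50%, from dose−response curves. Median ± median absolute deviation, ≥3 independent assays.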

Data set [8] in a line: Selectivity index, ratio of CC50 for human MT4 cells to IC50 for Human immunodeficiency virus 1 3b infected in human MT4 cells. Format: functional. Put shortly: as §1
The nature of data set [9]: Selectivity index, ratio of CC50 for African green monkey Vero cells to EC50 for Chikungunya virus 899 infected in African green monkey Vero cells. It counts as toxicity, cell-based. Conditions: read-out: Ratio CC50/EC50.
Data set [10] is described as follows: Selectivity index, ratio of CC50 for human MT4 cells to IC50 for Human immunodeficiency virus type 2 ROD infected in human MT4 cells. It counts as functional. In short, it runs like this: as §1
Data set [11] is described as follows: Selectivity index, ratio of CC50 for African green monkey Vero cells to EC50 for Sindbis virus HRsp infected in African green monkey Vero cells. Format: toxicity, cell-based. Conditions: read-out: Ratio CC50/EC50.
Data set [12] is described as follows: Cytotoxicity against human MT2 cells assessed as cell viability incubated for 2 weeks with every 48 to 72 hrs of compound washed out measured on day 2, 6, 10, 14 by CellTiter Glo luminescence assay. It counts as cell-based. (ATP-based viability assays read luminescence as a measure of living cells.)
Data set [13] relates to Human immunodeficiency virus 1. Description: Antiviral activity against recombinant Human immunodeficiency virus 1 NL4.3 containing Renilla gene infected in CD3/IL2-activated human MT2 cells assessed as inhibition of virus replication pretreated for 2 hrs followed by viral infection for additional 2 hrs measured after 48 hrs by Renilla-luciferase reporter gene assay. It counts as functional, organism-based. The settings on record: Human immunodeficiency virus 1, NL4.3, MT2. On the technique in general: A reporter such as luciferase makes a cellular process visible.

The nature of data set [14]: Selectivity index, ratio of CC50 for African green monkey Vero cells to EC50 for Semliki forest virus Vietnam infected in African green monkey Vero cells. Format: toxicity, cell-based. Conditions: read-out: Ratio CC50/EC50.

As a reminder, the pEC50 is the negative decadic logarithm of the EC50, by convention in mol/L. As usually defined, the pIC50 is the negative decadic logarithm of the IC50, by convention in mol/L. By CC50 is commonly meant the concentration that lowers cell viability or growth by half.

With `C=C1[C@H](OC(C)=O)[C@H]2[C@@H](OC(C)=O)[C@](C)(O)C[C@]2(OC(C)=O)C(=O)[C@H](C)/C=C/C(C)(C)C(=O)[C@H](OC(C)=O)[C@H]1OC(C)=O`, in data set [1], the pEC50 was below 3.79.

Consider `C=C1[C@H](OC(C)=O)[C@H]2[C@@H](OC(C)=O)[C@](C)(O)C[C@]2(OC(C)=O)C(=O)[C@H](C)/C=C/C(C)(C)C(=O)[C@H](OC(=O)C(C)C)[C@H]1OC(C)=O`, for which the pEC50 in [1] was below 3.71; in data set [4], below 3.80; in [6], below 3.80. The pIC50 in data set [2] and in data set [5] was below 4.10 throughout. For the same compound, the CC50 at 120 h in data set [3] is above 32 µM. In addition, the CC50 in data set [7] was above 196 µM.

Take `C=C1[C@H](OC(C)=O)[C@H]2[C@@H](OC(C)=O)[C@](C)(O)C[C@]2(OC(C)=O)C(=O)[C@H](C)/C=C/C(C)(C)C(=O)[C@H](OC(=O)/C(C)=C/C)[C@H]1OC(C)=O`: the pEC50 in data set [1] was 6.12; in data set [4], below 3.94; in [6] it was 4.36. Also, the “Ratio CC50/IC50” value in data set [8] is above 96; in data set [10], above 751. Further, the pIC50 in [2] is 7.37; in [5] it was 6.47. The selectivity ratio in [9] is 208; in [11], 3.6. Also, the CC50 at 120 h in data set [3] was above 32 µM. In addition, the CC50 in data set [7] came out at 159 µM.

Regarding `C=C1[C@H](OC(C)=O)[C@H]2[C@@H](OC(C)=O)[C@](C)(O)C[C@]2(OC(C)=O)C(=O)[C@H](C)/C=C/C(C)(C)C(=O)[C@H](OC(=O)c2ccccc2)[C@H]1OC(C)=O`, the pEC50 in [1] was 5.37; in data set [4], below 3.78; in [6] it was below 3.78. For the same compound, the results for the pIC50 in [2] and in data set [5] were 4.96 and below 4.23, respectively. In addition, the selectivity ratio in data set [9] turned out to be 29. For the same compound, the “Ratio CC50/IC50” value in data set [10] is above 2.8. The CC50 at 120 h in data set [3] was above 30 µM. The CC50 in [7] was 125 µM.

Turning to `C=C1[C@H](OC(C)=O)[C@H]2[C@@H](OC(C)=O)[C@](C)(OC(C)=O)C[C@]2(OC(C)=O)C(=O)[C@H](C)/C=C/C(C)(C)C(=O)[C@H](OC(C)=O)[C@H]1OC(C)=O`, the pEC50 in data set [1] was 4.22; in data set [4] it was below 3.94; in [6], below 3.81. In addition, the CC50 at 336 h in [12] is above 100 µM. Besides, the pIC50 was 5.23 in [2], 4.43 in data set [5] and 8.70 in data set [13]. In data set [9], the selectivity ratio was above 2.6. In [10], the “Ratio CC50/IC50” value is reported as above 5.5. Further, the CC50 at 120 h in data set [3] is above 33 µM. For the same compound, the CC50 in [7] was above 154 µM.

On to `C=C1[C@H](OC(C)=O)[C@H]2[C@@H](OC(C)=O)[C@](C)(OC(C)=O)C[C@]2(OC(C)=O)C(=O)[C@H](C)/C=C/C(C)(C)C(=O)[C@H](OC(=O)/C(C)=C/C)[C@H]1OC(C)=O`, for which the pEC50 in [1] is 4.76; in [4] it was below 3.84; in [6] it was below 3.84. The “Ratio CC50/IC50” value is reported as above 1.6 in data set [8] and above 18 in [10]. Besides, the pIC50 was 5.70 in data set [2] and 4.67 in data set [5]. Moreover, in data set [9], the selectivity ratio stood at 8.3. Also, the CC50 at 120 h in [3] is above 35 µM. Also, the CC50 in data set [7] was determined as 145 µM.

Regarding `C=C1[C@H](OC(C)=O)[C@H]2[C@@H](OC(C)=O)[C@](C)(OC(C)=O)C[C@]2(OC(C)=O)C(=O)[C@H](C)/C=C/C(C)(C)C(=O)[C@H](OC(=O)c2ccccc2)[C@H]1OC(C)=O`, the pEC50 in [1] is 4.77; in data set [4], below 3.85; in [6], below 3.85. The pIC50 in data set [2] was 4.46; in data set [5], below 4.15. Also, the selectivity ratio in [9] was above 2.9. Moreover, the “Ratio CC50/IC50” value in data set [10] is listed as above 1. The CC50 at 120 h in data set [3] was above 36 µM. Further, the CC50 in data set [7] was above 50 µM.

As for `C=C1[C@H](OC(C)=O)[C@H]2[C@@H](OC(=O)c3ccccc3)[C@@H](C)C[C@]2(O)[C@H](O)[C@H](C)/C=C/C(C)(C)C(=O)[C@H](OC(C)=O)[C@H]1OC(C)=O`, the pEC50 in data set [1] was 4.71; in data set [4], 4.21; in data set [6], 4.52. For the same compound, the pIC50 in [2] was 5.28; in data set [5], below 4.42. Moreover, the selectivity ratio in [9] was 7.8; in data set [14] it was 2.4; in data set [11], 5. Moreover, the “Ratio CC50/IC50” value in data set [10] is listed as above 6. Moreover, the CC50 at 120 h in [3] is above 31 µM. In addition, the CC50 in data set [7] worked out at 151 µM.

On to `C=C1[C@H](OC(C)=O)[C@H]2[C@@H](OC(=O)c3ccccc3)[C@@H](C)C[C@]2(O)[C@H](O)[C@H](C)/C=C/C(C)(C)C(=O)[C@H](OC(=O)C(C)C)[C@H]1OC(C)=O`, for which the pEC50 was 4.68 in data set [1], 4.69 in data set [4] and 4.54 in data set [6]. For the same compound, the pIC50 in data set [2] and in data set [5] was below 4.41 in each case. Besides, the selectivity ratio in [9] was found to be 2.8; in data set [14], 2.9; in data set [11] it was 2.1. In [3], the CC50 at 120 h was above 16 µM. Also, the CC50 in [7] came to 60 µM.

As to `C=C1[C@H](OC(C)=O)[C@H]2[C@@H](OC(=O)c3ccccc3)[C@@H](C)C[C@]2(O)[C@H](O)[C@H](C)/C=C/C(C)(C)C(=O)[C@H](OC(=O)C(C)CC)[C@H]1OC(C)=O` (stereo partly specified), the results for the pEC50 in data set [1], in data set [4] and in data set [6] were 3.95, 4.12 and 4.29, respectively. For the same compound, the pIC50 in [2] and in data set [5] was below 4.12 throughout. For the same compound, the selectivity ratio in [9] was above 1.7; in data set [14], above 2.5; in data set [11], above 3.7. Moreover, the CC50 at 120 h in data set [3] was above 33 µM. Further, the cytotoxic concentration (CC50) in data set [7] is above 190 µM.

Consider `C=C1[C@H](OC(C)=O)[C@H]2[C@@H](OC(=O)c3ccccc3)[C@@H](C)C[C@]2(O)[C@H](OC(C)=O)[C@H](C)/C=C/C(C)(C)C(=O)[C@H](O)[C@H]1OC(C)=O`, for which the pEC50 in data set [1] is 4.10; in data set [4] it was below 3.79; in data set [6] it was below 3.79. The results for the pIC50 in data set [2] and in data set [5] were 4.49 and below 4.09, respectively. The selectivity ratio in data set [9] is 1.9. For the same compound, in [10], the “Ratio CC50/IC50” value is given as below 0.9. Moreover, the CC50 at 120 h in data set [3] was above 31 µM. Moreover, the CC50 in [7] was determined as 150 µM.

For `CCN(CC)CCCC(C)Nc1ccnc2cc(Cl)ccc12` (stereo unspecified) [CHLOROQUINE], in data set [1], the pEC50 is 5.00.

Turning to `O=c1[nH]cnc2c1ncn2[C@H]1CC[C@@H](CO)O1` [DIDANOSINE], the results for the “Ratio CC50/IC50” value in [8] and in [10] were above 4.6 and above 5.2, respectively. Also, the pIC50 is 5.02 in data set [2] and 4.97 in data set [5]. Besides, the CC50 at 120 h in data set [3] is above 50 µM.

Regarding `Nc1ccn([C@@H]2CS[C@H](CO)O2)c(=O)n1` [LAMIVUDINE], the “Ratio CC50/IC50” value is above 22 in data set [8] and above 5.6 in [10]. In addition, the CC50 at 120 h in data set [3] was above 87 µM.

For the compound `Cc1ccnc2c1NC(=O)c1cccnc1N2C1CC1` [NEVIRAPINE], the pIC50 in data set [2] is below 4.82. Also, in data set [3], the CC50 at 120 h is above 15 µM.

As for `Cc1cn([C@H]2C[C@H](N=[N+]=[N-])[C@@H](CO)O2)c(=O)[nH]c1=O` [ZIDOVUDINE], the pIC50 in data set [2] is 8.22. Further, the CC50 at 120 h in [3] was above 25 µM.
